Read-outs that look alike come from different tables or passages of the source. Blank lines part the entries; values can stand above or below the compound they belong to. Peptide text beside a SMILES is read from it.
Key:
[1] = target: MLL1 core complex (MLL1/WDR5/RbBP5/ASH2L) (Homo sapiens, UniProt P61964); assay: In vitro H3K4 histone methyltransferase; assay type: biochemical; conditions: for inhibition of MLL1 HMT activity, result in words: up to 400 μM
WDR5 = WDR5 (Homo sapiens, UniProt P61964); assay: Fluorescence-polarization; assay type: binding; conditions: for decrease in binding affinity to WDR5 (times) compared to ARA (Ac-ARA-NH2) / improvement in binding affinity to WDR5 (times more potent) compared to ARA (Ac-ARA-NH2): relative to ARA peptide; for weakening of binding to WDR5 (times) compared to Val and Abu at Ala1: relative to Val and Abu
K562 cells [2] = assay: Annexin V-propidium iodide apoptosis assay; assay type: cell-based; conditions: K562, up to 50 μM, 96 h
Meis-1 = assay: qRT-PCR analysis of Meis-1 expression in MLL1-AF9 transduced bone marrow cells; assay type: cell-based; conditions: 50 μM, 96 h, MLL1-AF9 transduced murine cells
Method in brief: (§1)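 Murine bone marrow cells transduced with MLL1-AF9 were exposed for 96 h to test compound (25 or 50 μM), a control compound (50 μM) or mock, all at 0.2% final DMSO. Total RNA was extracted (Trizol plus column kit) and cDNA made by random priming. SYBR real-time PCR used gene-specific primers for HoxA9, Meis1 and GAPDH. Expression is relative to mock after normalizing to GAPDH or total input RNA; unpaired t test versus mock.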

HoxA9 = assay: qRT-PCR analysis of HoxA9 expression in MLL1-AF9 transduced bone marrow cells; assay type: cell-based; conditions: 96 h, MLL1-AF9 transduced murine cells
Method in brief: as §1

K562 cells [3] = assay: Cell growth, CellTiter-Glo Luminescent Cell Viability Assay; assay type: cell-based; conditions: 7 days
Method in brief: (§2)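 Cells grown in RPMI 1640 with 10% FBS and penicillin-streptomycin at 37 °C, 5% CO2. Seeded at 5 × 10^5 cells per well and exposed to test compound or 0.2% DMSO vehicle for 7 days. Medium was changed and compound resupplied every 2 days. CellTiter-Glo reagent added, 2 min shaking to lyse, 10 min at room temperature, then luminescence read.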

GAPDH = assay: qRT-PCR analysis of GAPDH; assay type: cell-based; conditions: 96 h, MLL1-AF9 transduced murine cells
Method in brief: as §1

MV4;11 cells [4] = assay: Annexin V-propidium iodide apoptosis assay; assay type: cell-based; conditions: MV4;11, 50 μM, 96 h
MV4;11 cells [5] = assay: Cell growth, CellTiter-Glo Luminescent Cell Viability Assay; assay type: cell-based; conditions: 7 days
Method in brief: as §2

KOPN8 cells = assay: as above; assay type: cell-based; conditions: 7 days
Method in brief: as §2

IC50 [1]: 141 ± 52 µM
SMILES: CC(=O)N[C@@H](C)C(=O)N[C@@H](CCCNC(=N)N)C(=O)N[C@@H](C)C(N)=O [ARA, Ac-ARA-NH2] (Ac-Ala-Arg-Ala-NH2)

inhibition of MLL1 HMT activity, result in words [1]: fail to inhibit the MLL1 HMT activity | decrease in binding affinity to WDR5 (times) compared to ARA (Ac-ARA-NH2) (WDR5): > 100
SMILES: CC(=O)NCC(=O)N[C@@H](CCCNC(=N)N)C(=O)N[C@@H](C)C(N)=O [Compound 1a] (Ac-Gly-Arg-Ala-NH2)

improvement in binding affinity to WDR5 (times more potent) compared to ARA (Ac-ARA-NH2) (WDR5): 2
SMILES: CC[C@H](NC(C)=O)C(=O)N[C@@H](CCCNC(=N)N)C(=O)N[C@@H](C)C(N)=O [Compound 1b]

improvement in binding affinity to WDR5 (times more potent) compared to ARA (Ac-ARA-NH2) (WDR5): 2
SMILES: CC(=O)N[C@H](C(=O)N[C@@H](CCCNC(=N)N)C(=O)N[C@@H](C)C(N)=O)C(C)C [Compound 1c] (Ac-Val-Arg-Ala-NH2)

decrease in binding affinity to WDR5 (times) compared to ARA (Ac-ARA-NH2) (WDR5): 3
SMILES: CC(=O)N[C@@H](CS)C(=O)N[C@@H](CCCNC(=N)N)C(=O)N[C@@H](C)C(N)=O [Compound 1d] (Ac-Cys-Arg-Ala-NH2)

decrease in binding affinity to WDR5 (times) compared to ARA (Ac-ARA-NH2) (WDR5): 3–6
SMILES: CC(=O)N[C@@H](Cc1c[nH]cn1)C(=O)N[C@@H](CCCNC(=N)N)C(=O)N[C@@H](C)C(N)=O [Compound 1g] (Ac-His-Arg-Ala-NH2)

inhibition of MLL1 HMT activity, result in words [1]: fail to inhibit the MLL1 HMT activity | decrease in binding affinity to WDR5 (times) compared to ARA (Ac-ARA-NH2) (WDR5): 3–6
SMILES: CC(=O)N[C@@H](Cc1ccccc1)C(=O)N[C@@H](CCCNC(=N)N)C(=O)N[C@@H](C)C(N)=O [Compound 1h] (Ac-Phe-Arg-Ala-NH2)

decrease in binding affinity to WDR5 (times) compared to ARA (Ac-ARA-NH2) (WDR5): 5 | weakening of binding to WDR5 (times) compared to Val and Abu at Ala1 (WDR5): approximately 10
SMILES: CC(=O)N[C@@H](CO)C(=O)N[C@@H](CCCNC(=N)N)C(=O)N[C@@H](C)C(N)=O [Compound 1i] (Ac-Ser-Arg-Ala-NH2)

decrease in binding affinity to WDR5 (times) compared to ARA (Ac-ARA-NH2) (WDR5): 5 | weakening of binding to WDR5 (times) compared to Val and Abu at Ala1 (WDR5): approximately 10
SMILES: CC(=O)N[C@H](C(=O)N[C@@H](CCCNC(=N)N)C(=O)N[C@@H](C)C(N)=O)[C@@H](C)O [Compound 1j] (Ac-Thr-Arg-Ala-NH2)

IC50 (WDR5): > 300 µM | Ki (WDR5): > 65 µM | binding to WDR5, result in words (WDR5; FP-based competitive binding): complete loss of binding
SMILES: CCCC[C@H](NC(=O)[C@H](C)NC(C)=O)C(=O)N[C@@H](C)C(N)=O [Compound 2a]

IC50 (WDR5): > 300 µM | Ki (WDR5): > 65 µM | binding to WDR5, result in words (WDR5; FP-based competitive binding): complete loss of binding
SMILES: CC(=O)N[C@@H](C)C(=O)N[C@@H](CCCN)C(=O)N[C@@H](C)C(N)=O [Compound 2b]

IC50 (WDR5): > 300 µM | Ki (WDR5): > 65 µM | binding to WDR5, result in words (WDR5; FP-based competitive binding): inactive
SMILES: CC(=O)N[C@@H](C)C(=O)N[C@@H](CCCCN)C(=O)N[C@@H](C)C(N)=O [Compound 2c] (Ac-Ala-Lys-Ala-NH2)

inhibition of MLL1 HMT activity, result in words [1]: fail to inhibit the MLL1 HMT activity | binding to WDR5, result in words (WDR5; FP-based competitive binding): fails to bind to WDR5
SMILES: CC(=O)N[C@@H](C)C(=O)N[C@@H](CCCNC(N)=O)C(=O)N[C@@H](C)C(N)=O [Compound 2d]

decrease in binding affinity to WDR5 (times) compared to ARA (Ac-ARA-NH2) (WDR5): > 10
SMILES: CC(=O)N[C@@H](C)C(=O)N[C@@H](CCCNC(=N)N)C(=O)NCC(N)=O [Compound 3a] (Ac-Ala-Arg-Gly-NH2)

improvement in binding affinity to WDR5 (times more potent) compared to ARA (Ac-ARA-NH2) (WDR5): 20
SMILES: CC[C@H](NC(=O)[C@H](CCCNC(=N)N)NC(=O)[C@H](C)NC(C)=O)C(N)=O [Compound 3b]

improvement in binding affinity to WDR5 (times more potent) compared to ARA (Ac-ARA-NH2) (WDR5): 5
SMILES: CC(=O)N[C@@H](C)C(=O)N[C@@H](CCCNC(=N)N)C(=O)N[C@H](C(N)=O)C(C)C [Compound 3c] (Ac-Ala-Arg-Val-NH2)

decrease in binding affinity to WDR5 (times) compared to ARA (Ac-ARA-NH2) (WDR5): 3
SMILES: CC(=O)N[C@@H](C)C(=O)N[C@@H](CCCNC(=N)N)C(=O)N[C@@H](CO)C(N)=O [Compound 3h] (Ac-Ala-Arg-Ser-NH2)

reduction of binding affinity to WDR5 (fold) compared to 3b (WDR5; relative to 3b): 3 | improvement in binding affinity to WDR5 (times more potent) compared to ARA (Ac-ARA-NH2) (WDR5): 5
SMILES: CC(=O)N[C@@H](C)C(=O)N[C@@H](CCCNC(=N)N)C(=O)N[C@H](C(N)=O)[C@@H](C)O [Compound 3i] (Ac-Ala-Arg-Thr-NH2)

decrease in binding affinity to WDR5 (times) compared to ARA (Ac-ARA-NH2) (WDR5): > 100
SMILES: CC(=O)N[C@@H](C)C(=O)N[C@@H](CCCNC(=N)N)C(=O)N[C@@H](CCC(=O)O)C(N)=O [Compound 3j] (Ac-Ala-Arg-Glu-NH2)

times more potent than 3c in binding to WDR5 (WDR5; relative to 3c): 5
SMILES: CCC(CC)(NC(C)=O)C(=O)N[C@@H](CCCNC(=N)N)C(=O)N[C@H](C(N)=O)C(C)C [Compound 4f]

decrease in binding affinity to WDR5 (times less potent) compared to 3c (WDR5; relative to 3c): 15
SMILES: CC(=O)N[C@H](C(=O)N[C@@H](CCCNC(=N)N)C(=O)N[C@H](C(N)=O)C(C)C)C1CCCC1 [Compound 4i]

decrease in binding affinity to WDR5 (times less potent) compared to 3c (WDR5; relative to 3c): 50
SMILES: CC(=O)N[C@H](C(=O)N[C@@H](CCCNC(=N)N)C(=O)N[C@H](C(N)=O)C(C)C)c1ccccc1 [Compound 4j]

SMILES: CCC(CC)(NC(=O)C(C)C)C(=O)N[C@@H](CCCN=C(N)N)C(=O)NC1(C(=O)NC(c2ccc(F)cc2)c2ccc(F)cc2)CCCC1 [MM-102]
cells undergoing cell death (K562 cells [2]): < 10% | decrease in Meis-1 expression (Meis-1): 40% | reduction in HoxA9 gene expression compared with Mock (HoxA9; 25 μM): Approximately 50% | reduction in HoxA9 gene expression compared with Mock (HoxA9; 50 μM): ~70% | effect on cell growth, in words (K562 cells [3]; K562 (BCR-ABL, no MLL1 fusion), up to 50 μM): no effect | effect on cell growth, in words (K562 cells [3]; K562, 75 μM): minimal effect | improvement in binding affinity to WDR5 (times more potent) compared to ARA (Ac-ARA-NH2) (WDR5): > 200 | effect on expression of GAPDH, in words (GAPDH): did not affect the expression of GAPDH | cells undergoing cell death (MV4;11 cells [4]): > 75% | cell growth inhibition, in words (MV4;11 cells [5]; MV4;11, 75 μM): completely inhibits cell growth | IC50 (MV4;11 cells [5]; read-out: cell growth inhibition IC50, MV4;11 (MLL1-AF4)): 25 µM | cell growth inhibition, in words (KOPN8 cells; KOPN8, 75 μM): completely inhibits cell growth | IC50 (KOPN8 cells; read-out: cell growth inhibition IC50, KOPN8 (MLL1-ENL)): 25 µM

Ki (WDR5; read-out: Ki ± SD, binding affinity to WDR5, FP-based competitive binding): < 0.001 µM
SMILES: CCC(CC)(NC(=O)C(C)C)C(=O)N[C@@H](CCCNC(=N)N)C(=O)NC1(C(=O)NC(c2ccc(Cl)cc2)c2ccc(Cl)cc2)CCCC1 [MM-103]

From publication PMC5180416 (Journal of the American Chemical Society, 2012)
